These results are taken from article PMC5152947 (Journal of molecular structure, 2016).

Values joined by “and” are separate entries in the source; they are usually repeats but may differ in a detail not shown here. Equal entries are not always repeated. Where two headings read alike, the source gives them in different places.

In general, IC50 refers to the concentration at which inhibition is half-maximal.

The test system of data set [1] is HCT-116 (human colon carcinoma) cells. As to the kind of experiment: Cytotoxicity assay. It is filed as cell-based. The note with it: for TI (therapeutic index) = (IC50)CCD-18Co/(IC50)cancer cells, HCT-116: 72 h; for IC50: read-out: IC50 HCT-116.
The test system of data set [2] is CCD-18Co (human colon fibroblasts). As to the kind of experiment: Cytotoxicity assay. Type of data set: cell-based. The note with it: read-out: IC50 CCD-18Co.
Data set [3] relates to supercoiled pBR322 plasmid DNA. Briefly: Chemical nuclease activity, agarose gel electrophoresis. Type of data set: biochemical. The note with it: 50 and 100 μM, 1 h, 37 °C. A digest of the protocol:
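Supercoiled pBR322 (0.1 mg/mL) was incubated 1 h with complex in Tris buffer (50 mM Tris, 18 mM NaCl, pH 8.2), in the dark or under UV exposure, aerobic. Loading buffer quench, then 1% agarose gel in TBE (pH 8.2) at 70 V for 1 h. Gels stained with ethidium bromide ([…], 30 min), imaged under UV, and scored for nicked Form II.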

Data set [4] deals with human serum albumin (HSA) (Homo sapiens, UniProt P02768). Briefly: Fluorescence quenching titration of human serum albumin. Type of data set: binding. The note with it: for static quenching constant KS: combined quenching analysis.
For data set [5], the system named is Caco-2 (human epithelial colorectal adenocarcinoma) cells. Briefly: Cytotoxicity assay. The note with it: for TI (therapeutic index) = (IC50)CCD-18Co/(IC50)cancer cells, Caco-2: 72 h; for IC50: read-out: IC50 Caco-2.

Chain of human serum albumin (HSA) (P02768 25-609): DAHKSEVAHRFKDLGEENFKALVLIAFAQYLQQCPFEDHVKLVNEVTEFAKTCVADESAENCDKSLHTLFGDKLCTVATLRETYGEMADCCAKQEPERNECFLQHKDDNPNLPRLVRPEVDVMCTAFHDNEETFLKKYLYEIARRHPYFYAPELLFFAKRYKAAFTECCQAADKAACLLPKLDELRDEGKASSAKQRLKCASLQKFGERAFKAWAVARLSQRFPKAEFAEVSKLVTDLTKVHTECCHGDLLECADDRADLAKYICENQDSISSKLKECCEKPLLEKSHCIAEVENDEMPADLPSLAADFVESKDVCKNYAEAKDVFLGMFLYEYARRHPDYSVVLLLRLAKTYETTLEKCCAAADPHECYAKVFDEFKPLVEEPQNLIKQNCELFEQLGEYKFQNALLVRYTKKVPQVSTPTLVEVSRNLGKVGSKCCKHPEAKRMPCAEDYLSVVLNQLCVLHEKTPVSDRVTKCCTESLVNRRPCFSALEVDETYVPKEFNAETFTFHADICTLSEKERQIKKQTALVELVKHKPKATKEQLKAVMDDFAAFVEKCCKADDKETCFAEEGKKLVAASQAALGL

Consider Ga(EtATSC)3·0.25C2H5OH [Complex 2], for which, in data set [1], the “TI (therapeutic index) = (IC50)CCD-18Co/(IC50)cancer cells, HCT-116” value (shortened to “TI (therapeutic index) = … HCT-116”) came out at 1.98. The IC50 in data set [1] (24 h incubation) amounted to 49.9 ± 2.5 µM; in data set [1] (48 h incubation), 43.6 ± 2.1 µM; in data set [1] (72 h incubation) it was 30.1 ± 1.1 µM; in data set [2] (24 h incubation, normal cells), 78.6 ± 2.1 µM; in data set [2] (48 h incubation, normal cells), 60.6 ± 2 µM; in data set [2] (72 h incubation, normal cells), 59.5 ± 2.5 µM. For the same compound, the concentration for half-maximal inhibition (IC50) in data set [5] (24 h incubation) worked out at 23.1 ± 2.1 µM; in data set [5] (48 h incubation) it was 18.7 ± 1.7 µM; in data set [5] (72 h incubation), 11.6 ± 1.1 µM. Besides, the “cleavage of pBR322 DNA” value in data set [3] is given as “cleavage of the DNA occurred”. Besides, the “Modified Stern-Volmer K” value amounted to 308000 M⁻¹ in data set [4] (298 K) and 169000 M⁻¹ in data set [4] (303 K). Moreover, the “Modified Stern-Volmer f (fraction of fluorophore initially accessible)” value was determined as 1.1 in data set [4] (298 K) and 1.3 in data set [4] (303 K). Besides, the “Scatchard K” value is 29700 M⁻¹ in data set [4] (298 K) and 17600 M⁻¹ in data set [4] (303 K). The “Scatchard n (number of binding sites)” value in data set [4] (298 K) and in data set [4] (303 K) was 1.1 in each case. The “TI (therapeutic index) = (IC50)CCD-18Co/(IC50)cancer cells, Caco-2” value (from here on “TI (therapeutic index) = … Caco-2”) in data set [5] is 5 and 5.14.

In the case of `COc1cc([C@@H]2c3cc4c(cc3[C@@H](O[C@@H]3O[C@@H]5CO[C@@H](C)O[C@H]5[C@H](O)[C@H]3O)[C@H]3COC(=O)[C@H]23)OCO4)cc(OC)c1O` [Etoposide, reference compound], the “TI (therapeutic index) = … HCT-116” value in data set [1] is 3.07. Further, the half-maximal inhibitory concentration (IC50) in data set [1] (Homo sapiens, HCT-116, 24 h) worked out at 28.9 ± 2 µM; in data set [1] (Homo sapiens, HCT-116, 48 h), 26.9 ± 1.5 µM; in data set [1] (Homo sapiens, HCT-116, 72 h) it was 14.3 ± 1.4 µM; in data set [2] (Homo sapiens, CCD-18Co, 24 h) it was 51.2 ± 1.1 µM; in data set [2] (Homo sapiens, CCD-18Co, 48 h), 48.7 ± 3.1 µM; in data set [2] (Homo sapiens, CCD-18Co, 72 h) it was 43.9 ± 1.8 µM. Moreover, the half-maximal inhibitory concentration (IC50) was found to be 23 ± 0.9 µM in data set [5] (Homo sapiens, Caco-2, 24 h); 18.9 ± 1.6 µM in data set [5] (Homo sapiens, Caco-2, 48 h); 16.2 ± 1.7 µM in data set [5] (Homo sapiens, Caco-2, 72 h). Besides, the “TI (therapeutic index) = … Caco-2” value in data set [5] is given as 2.71.

Turning to Ga(PhATSC)3·H2O [Complex 3], the “TI (therapeutic index) = … HCT-116” value in data set [1] came out at 1.33. Further, the 50% inhibitory concentration (IC50) was found to be 79 ± 1.1 µM in data set [1] (24 h incubation); 56 ± 1.7 µM in data set [1] (48 h incubation); 32.1 ± 2.4 µM in data set [1] (72 h incubation); 80.9 ± 2.6 µM in data set [2] (24 h incubation, normal cells); 59.2 ± 2.6 µM in data set [2] (48 h incubation, normal cells); 42.9 ± 1.3 µM in data set [2] (72 h incubation, normal cells). Also, the IC50 came out at 78.7 ± 5.3 µM in data set [5] (24 h incubation), 58 ± 1.5 µM in data set [5] (48 h incubation) and 44.1 ± 3.6 µM in data set [5] (72 h incubation). Besides, in data set [3], the “cleavage of pBR322 DNA” value is “both the Form II and Form III (linear DNA) being present”. In addition, the “Modified Stern-Volmer K” value turned out to be 302000 M⁻¹ in data set [4] (298 K), 231000 M⁻¹ in data set [4] (303 K) and 325000 M⁻¹ in data set [4] (308 K). For the same compound, the figures for the “Modified Stern-Volmer f (fraction of fluorophore initially accessible)” value in data set [4] (298 K), in data set [4] (303 K) and in data set [4] (308 K) were 0.93, 1.1 and 1.0, respectively. Moreover, the “Scatchard K” value in data set [4] (298 K) worked out at 26300 M⁻¹; in data set [4] (303 K), 20800 M⁻¹; in data set [4] (308 K), 28800 M⁻¹. Moreover, the “Scatchard n (number of binding sites)” value in data set [4] (298 K) stood at 0.96; in data set [4] (303 K), 1.1; in data set [4] (308 K), 1.1. The results for the “static quenching constant KS” value in data set [4] (298 K) and in data set [4] (303 K) were 20400 M⁻¹ and 33500 M⁻¹, respectively. Also, the “TI (therapeutic index) = … Caco-2” value in data set [5] is on record as 0.97.
